Drawing on ChEMBL document CHEMBL4304816, “A Novel Biphenyl-based Chemotype of Retinoid X Receptor Ligands Enables Subtype and Heterodimer Preferences” (ACS Med Chem Lett, 2019), this text covers Activity, activity and fold change (FC) for three compounds.

The source made the active and inactive calls. No cut-off for these calls is given here.

Holding throughout (type): cell-based
The target of assay [1] is T1, Retinoic acid receptor RXR-gamma (Homo sapiens) (UniProt P48443).
T1 sequence (whole entry): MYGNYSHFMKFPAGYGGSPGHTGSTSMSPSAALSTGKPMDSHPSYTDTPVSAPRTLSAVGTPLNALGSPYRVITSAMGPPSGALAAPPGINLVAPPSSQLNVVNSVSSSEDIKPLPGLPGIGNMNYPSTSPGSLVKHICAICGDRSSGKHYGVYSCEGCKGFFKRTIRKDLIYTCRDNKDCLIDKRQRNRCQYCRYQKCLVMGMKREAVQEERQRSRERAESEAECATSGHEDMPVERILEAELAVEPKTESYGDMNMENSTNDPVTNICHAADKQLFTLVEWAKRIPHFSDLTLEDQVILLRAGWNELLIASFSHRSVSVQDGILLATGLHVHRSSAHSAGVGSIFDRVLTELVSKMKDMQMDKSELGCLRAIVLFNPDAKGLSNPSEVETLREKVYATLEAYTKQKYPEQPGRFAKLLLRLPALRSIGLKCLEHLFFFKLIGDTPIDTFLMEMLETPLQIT
The assay is described as follows: Agonist activity at Gal4-LBD fused RXRgamma (unknown origin) expressed in HEK293T cells at 20 uM after 14 to 16 hrs by dual-Glo luciferase assay.

Assay [2] in a line: Agonist activity at full-length human RXR/LXR expressed in HEK293T cells at 20 uM after 14 to 16 hrs by dual-glo luciferase reporter gene assay relative to untreated control. Particulars: HEK-293T, read-out: Activity. In outline: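 RXR:LXR or RXR:PPARγ heterodimer reporter assay with test compound alone. Activation expressed relative to 0.1% DMSO vehicle. Three independent experiments, each in duplicate; mean reported.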
For orientation: In a reporter assay the amount or activity of a reporter protein is the signal.

A short description of assay [3]: Agonist activity at full-length human RXR/LXR expressed in HEK293T cells at 20 uM after 14 to 16 hrs in presence of 1 uM T0901317 by dual-glo luciferase reporter gene assay relative to T0901317. Particulars: HEK-293T, read-out: Activity. In outline:
(§1)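 Synergy format: the test compound was co-applied with the partner-receptor reference agonist at 1 μM, either T0901317 (RXR:LXR) or rosiglitazone (RXR:PPARγ). Relative synergistic activation was derived from three independent experiments, each in duplicate; mean reported.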

The target in assay [4] is T2, Peroxisome proliferator-activated receptor delta (Homo sapiens) (UniProt Q03181).
T2 sequence (whole entry): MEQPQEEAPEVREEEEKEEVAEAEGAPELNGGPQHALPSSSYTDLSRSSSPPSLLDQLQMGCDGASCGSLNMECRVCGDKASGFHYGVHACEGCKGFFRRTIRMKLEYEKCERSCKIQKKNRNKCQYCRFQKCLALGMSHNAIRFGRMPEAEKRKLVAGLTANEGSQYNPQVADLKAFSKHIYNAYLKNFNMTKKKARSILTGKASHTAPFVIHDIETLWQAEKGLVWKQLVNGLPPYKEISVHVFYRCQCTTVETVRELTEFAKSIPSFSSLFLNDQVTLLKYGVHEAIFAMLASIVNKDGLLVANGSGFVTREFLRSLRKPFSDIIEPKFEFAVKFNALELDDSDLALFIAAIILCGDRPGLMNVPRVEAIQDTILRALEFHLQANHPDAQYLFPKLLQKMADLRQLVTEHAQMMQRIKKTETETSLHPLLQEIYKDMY
The assay is described as follows: Agonist activity at Gal4-LBD fused PPARbeta (unknown origin) expressed in HEK293T cells at 20 uM after 14 to 16 hrs by dual-Glo luciferase assay. The method, boiled down:
(§2)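 Gal4-hybrid reporter gene selectivity panel of related nuclear receptors (PPARα/β/γ, RARα/β/γ) in HEK293T cells. Activity is read as mean fold activation versus 0.1% DMSO vehicle, n ≥ 2.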

In assay [5] the target is T3, Peroxisome proliferator-activated receptor alpha (Homo sapiens) (UniProt Q07869).
T3 sequence (whole entry): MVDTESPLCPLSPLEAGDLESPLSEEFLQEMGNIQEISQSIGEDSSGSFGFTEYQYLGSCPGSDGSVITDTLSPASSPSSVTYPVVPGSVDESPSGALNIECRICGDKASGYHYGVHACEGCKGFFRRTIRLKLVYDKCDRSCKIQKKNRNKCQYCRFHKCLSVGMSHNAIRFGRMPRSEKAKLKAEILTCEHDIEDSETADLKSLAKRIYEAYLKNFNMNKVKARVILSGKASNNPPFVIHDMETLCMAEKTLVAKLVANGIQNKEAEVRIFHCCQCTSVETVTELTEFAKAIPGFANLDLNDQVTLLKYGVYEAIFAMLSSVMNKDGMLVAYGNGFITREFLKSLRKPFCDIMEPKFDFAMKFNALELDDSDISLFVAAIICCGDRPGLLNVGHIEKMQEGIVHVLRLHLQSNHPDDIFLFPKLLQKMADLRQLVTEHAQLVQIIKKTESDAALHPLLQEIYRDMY
The assay is described as follows: Agonist activity at Gal4-LBD fused PPARalpha (unknown origin) expressed in HEK293T cells at 20 uM after 14 to 16 hrs by dual-Glo luciferase assay. The method, boiled down:
as §2

Assay [6] addresses T1, Retinoic acid receptor RXR-gamma (Homo sapiens). As to the kind of experiment: Agonist activity at Gal4-LBD fused RXRgamma (unknown origin) expressed in HEK293T cells at 10 uM after 14 to 16 hrs by dual-Glo luciferase assay.
Assay [7] addresses T4, Retinoic acid receptor RXR-beta (Homo sapiens) (UniProt P28702).
T4 sequence (whole entry): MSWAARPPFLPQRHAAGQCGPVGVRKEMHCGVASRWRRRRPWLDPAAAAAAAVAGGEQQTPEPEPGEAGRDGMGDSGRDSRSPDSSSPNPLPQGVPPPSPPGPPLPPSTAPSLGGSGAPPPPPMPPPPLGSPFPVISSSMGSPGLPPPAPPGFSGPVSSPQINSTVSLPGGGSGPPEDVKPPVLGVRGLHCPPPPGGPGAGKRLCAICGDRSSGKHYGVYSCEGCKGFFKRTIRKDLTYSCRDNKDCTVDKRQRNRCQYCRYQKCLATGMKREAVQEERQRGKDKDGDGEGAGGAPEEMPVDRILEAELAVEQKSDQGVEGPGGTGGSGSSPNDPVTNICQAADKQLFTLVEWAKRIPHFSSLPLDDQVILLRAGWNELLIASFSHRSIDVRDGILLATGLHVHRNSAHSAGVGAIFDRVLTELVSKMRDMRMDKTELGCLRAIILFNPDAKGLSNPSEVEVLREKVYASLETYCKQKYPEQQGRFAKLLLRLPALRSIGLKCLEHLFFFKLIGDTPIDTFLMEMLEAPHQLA
As to the kind of experiment: Agonist activity at Gal4-LBD fused RXRbeta (unknown origin) expressed in HEK293T cells assessed as fold activation after 14 to 16 hrs by dual-Glo luciferase assay relative to untreated control. The method, boiled down: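 Gal4-hybrid RXRα/β/γ reporter gene assays in HEK293T cells. Fold activation is the maximal fold activation versus 0.1% DMSO.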

Assay [8] in a line: Agonist activity at full-length human RXR/LXR expressed in HEK293T cells at 10 uM after 14 to 16 hrs in presence of 1 uM T0901317 by dual-glo luciferase reporter gene assay relative to T0901317. Particulars: HEK-293T, read-out: Activity. In outline: as §1

Take `Cc1cc(-c2ccc(C(=O)O)cc2)cc(C(C)(C)C)c1`: the Activity result in assay [1] is “inactive”. The activity at 20 µM came out at 87% in assay [2] and 70% in assay [3]. Moreover, the Activity result in assay [4] and in assay [5] was “Active” each time.
Consider `Cc1cc(-c2cc(C(C)(C)C)cc(C(C)(C)C)c2)ccc1C(=O)O`, for which the Activity result in assay [6] is “inactive”. In addition, the fold change (FC) in assay [7] worked out at 38.
`Cc1cc(-c2cc(C(F)(F)F)cc(C(F)(F)F)c2)ccc1CC(=O)O`: the activity at 10 µM in assay [8] is 64%.
